Data taken from ChEMBL document CHEMBL3097989, “Antimicrobial activity of de novo designed cationic peptides against multi-resistant clinical isolates” (Eur J Med Chem, 2014).

Columns and labels:
Klebsiella pneumoniae [1] = assay: Antibacterial activity against Klebsiella pneumoniae M9491 clinical isolate expressing blaMOX gene by microdilution test; type: functional
Outline: (§1)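 MIC by standard broth microdilution following CLSI recommendations, in Mueller Hinton broth supplemented with Ca²⁺ (20-25mg/L) and Mg²⁺ (10-12.5mg/L); peptides tested against a panel of multi-resistant clinical isolates plus ATCC reference strains.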

Klebsiella pneumoniae [2] = assay: Antibacterial activity against Klebsiella pneumoniae PFAV3 by microdilution test; type: functional; outline: as §1
Acinetobacter sp. [3] = assay: Antibacterial activity against Acinetobacter sp. M7978 clinical isolate expressing blaIMP-1 gene by microdilution test; type: functional; outline: as §1
Acinetobacter sp. [4] = assay: Antibacterial activity against Acinetobacter sp. M5277 clinical isolate expressing blaPER gene by microdilution test; type: functional; outline: as §1
Acinetobacter sp. [5] = assay: Antibacterial activity against Acinetobacter sp. PFAV1 clinical isolate expressing blaOXA-51, blaOXA-58 and blaPER gene by microdilution test; type: functional; outline: as §1
Acinetobacter sp. [6] = assay: Antibacterial activity against Acinetobacter sp. M5179 clinical isolate expressing blaOXA-51 gene by microdilution test; type: functional; outline: as §1
Acinetobacter sp. [7] = assay: Antibacterial activity against Acinetobacter sp. M5282 clinical isolate expressing blaOXA-51 gene by microdilution test; type: functional; outline: as §1
Acinetobacter sp. [8] = assay: Antibacterial activity against Acinetobacter sp. M13523 clinical isolate expressing blaOXA-51 gene by microdilution test; type: functional; outline: as §1
Pseudomonas aeruginosa [9] = assay: Antibacterial activity against Pseudomonas aeruginosa M7712 clinical isolate expressing blaSPM gene by microdilution test; type: functional
Outline: (§2)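 MIC by standard broth microdilution following CLSI recommendations, in Mueller Hinton broth supplemented with Ca²⁺ (20-25 mg/L) and Mg²⁺ (10-12.5 mg/L); ATCC reference strains included in the panel.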

Pseudomonas aeruginosa [10] = assay: Antibacterial activity against Pseudomonas aeruginosa M7525 clinical isolate expressing blaSPM gene by microdilution test; type: functional; outline: as §2
Pseudomonas aeruginosa [11] = assay: Antibacterial activity against Pseudomonas aeruginosa M5200 clinical isolate expressing blaVIM and blaGES-1 gene by microdilution test; type: functional; outline: as §2
Pseudomonas aeruginosa [12] = assay: Antibacterial activity against Pseudomonas aeruginosa M5109 clinical isolate expressing blaVIM and blaGES-1 gene by microdilution test; type: functional; outline: as §2
Pseudomonas aeruginosa [13] = assay: Antibacterial activity against Pseudomonas aeruginosa M13513 clinical isolate expressing blaKPC-2 gene by microdilution test; type: functional; outline: as §1
Pseudomonas aeruginosa [14] = assay: Antibacterial activity against Pseudomonas aeruginosa M7907 clinical isolate expressing blaPER gene by microdilution test; type: functional; outline: as §2
Pseudomonas aeruginosa [15] = assay: Antibacterial activity against Pseudomonas aeruginosa ATCC 27853 by microdilution test; type: functional; outline: as §1
[16] = Toxicity in human RBC assessed as hemolytic activity relative to control; type: cell-based, Erythrocyte; conditions: red blood cells (RBC), read-out: Activity
Outline: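 Heparinized human whole blood diluted 3x in PBS and centrifuged 10 min at 1500 rpm, repeated three times. Cells resuspended to 10% (v/v), then diluted to about 0.5% (v/v). Peptides added at various concentrations for 30 min at 37 °C. Supernatant absorbance read at 550 nm. Lysis calculated against buffer (0%) and water (100%). Readings taken in triplicate and averaged.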

Enterococcus gallinarum = assay: Antibacterial activity against Enterococcus gallinarum M2685 clinical isolate expressing vanC1 and vanA gene by microdilution test; type: functional; outline: as §1
Enterococcus faecium [17] = assay: Antibacterial activity against Enterococcus faecium M2664 clinical isolate expressing vanA gene by microdilution test; type: functional; outline: as §1
Enterococcus faecium [18] = assay: Antibacterial activity against Enterococcus faecium M2304 clinical isolate expressing vanA gene by microdilution test; type: functional; outline: as §1
Enterococcus faecium [19] = assay: Antibacterial activity against Enterococcus faecium M2619 clinical isolate expressing vanB gene by microdilution test; type: functional; outline: as §1
Enterococcus faecalis [20] = assay: Antibacterial activity against Enterococcus faecalis M6983 clinical isolate expressing vanA gene by microdilution test; type: functional; outline: as §1
Enterococcus faecalis [21] = assay: Antibacterial activity against Enterococcus faecalis M4449 clinical isolate expressing vanA gene by microdilution test; type: functional; outline: as §1
Enterococcus faecalis [22] = assay: Antibacterial activity against Enterococcus faecalis M6534 clinical isolate expressing vanB gene by microdilution test; type: functional; outline: as §1
Enterococcus faecalis [23] = assay: Antibacterial activity against Enterococcus faecalis ATCC 51299 clinical isolate expressing vanB gene by microdilution test; type: functional; outline: as §1
Staphylococcus cohnii = assay: Antibacterial activity against Staphylococcus cohnii M6767 clinical isolate expressing mecA gene by microdilution test; type: functional; outline: as §2
Staphylococcus warneri = assay: Antibacterial activity against Staphylococcus warneri M6823 clinical isolate expressing mecA gene by microdilution test; type: functional; outline: as §2
Staphylococcus hominis = assay: Antibacterial activity against Staphylococcus hominis M2967 clinical isolate expressing mecA gene by microdilution test; type: functional; outline: as §2
[24] = tested on: Staphylococcus saprophyticus; assay: Antibacterial activity against Staphylococcus saprophyticus M2981 clinical isolate expressing mecA gene by microdilution test; type: functional; outline: as §2
[25] = tested on: Staphylococcus saprophyticus; assay: Antibacterial activity against Staphylococcus saprophyticus M4070 clinical isolate expressing mecA gene by microdilution test; type: functional; outline: as §2
[26] = tested on: Staphylococcus epidermidis; assay: Antibacterial activity against Staphylococcus epidermidis M2921 clinical isolate expressing mecA gene by microdilution test; type: functional; outline: as §2
[27] = tested on: Staphylococcus epidermidis; assay: Antibacterial activity against Staphylococcus epidermidis M2919 clinical isolate expressing mecA gene by microdilution test; type: functional; outline: as §2
[28] = tested on: Staphylococcus epidermidis; assay: Antibacterial activity against Staphylococcus epidermidis M2923 by microdilution test; type: functional; outline: as §2
Staphylococcus aureus [29] = assay: Antibacterial activity against Staphylococcus aureus M6820 clinical isolate expressing mecA gene by microdilution test; type: functional; outline: as §2
Staphylococcus aureus [30] = assay: Antibacterial activity against Staphylococcus aureus M4046 clinical isolate expressing mecA gene by microdilution test; type: functional; outline: as §2
Staphylococcus aureus [31] = assay: Antibacterial activity against Staphylococcus aureus M6794 clinical isolate expressing mecA gene by microdilution test; type: functional; outline: as §2
Staphylococcus aureus [32] = assay: Antibacterial activity against Staphylococcus aureus P239 clinical isolate expressing ermC gene by microdilution test; type: functional; outline: as §2
Staphylococcus aureus [33] = assay: Antibacterial activity against Staphylococcus aureus P204 clinical isolate expressing ermA gene by microdilution test; type: functional; outline: as §2
Staphylococcus aureus [34] = assay: Antibacterial activity against Staphylococcus aureus P28 clinical isolate expressing ermA gene by microdilution test; type: functional; outline: as §2
Staphylococcus aureus [35] = assay: Antibacterial activity against Staphylococcus aureus P33 clinical isolate expressing msrA gene by microdilution test; type: functional; outline: as §2
Escherichia coli [36] = assay: Antibacterial activity against Escherichia coli M9209 clinical isolate expressing blaKPC-2 gene by microdilution test; type: functional; outline: as §1
Escherichia coli [37] = assay: Antibacterial activity against Escherichia coli PABC11 clinical isolate expressing blaCTX-M-2 gene by microdilution test; type: functional; outline: as §1
Escherichia coli [38] = assay: Antibacterial activity against Escherichia coli PCOS15 clinical isolate expressing blaPER-2 and blaTEM-1 gene by microdilution test; type: functional; outline: as §1
Escherichia coli [39] = assay: Antibacterial activity against Escherichia coli PNEU23 clinical isolate expressing blaOXA-GIII and blaTEM-1 gene by microdilution test; type: functional; outline: as §1
Escherichia coli [40] = assay: Antibacterial activity against Escherichia coli M7859 clinical isolate expressing blaCIT gene by microdilution test; type: functional; outline: as §1
Escherichia coli [41] = assay: Antibacterial activity against Escherichia coli M9884 by microdilution test; type: functional; outline: as §1
Klebsiella pneumoniae [42] = assay: Antibacterial activity against Klebsiella pneumoniae M9885 clinical isolate expressing blaKPC-2 gene by microdilution test; type: functional; outline: as §1
Klebsiella pneumoniae [43] = assay: Antibacterial activity against Klebsiella pneumoniae M13540 clinical isolate expressing blaKPC-2 gene by microdilution test; type: functional; outline: as §1
Klebsiella pneumoniae [44] = assay: Antibacterial activity against Klebsiella pneumoniae M7647 clinical isolate expressing blaVIM, blaCTX-M-2, blaTEM-1 and blaSHV-1 gene by microdilution test; type: functional; outline: as §1
Klebsiella pneumoniae [45] = assay: Antibacterial activity against Klebsiella pneumoniae M5825 clinical isolate expressing blaGES-3 and blaCTX-M-2 gene by microdilution test; type: functional; outline: as §1

H-RIVQRIKKWLLKWKKLGY-NH2
256 µg/mL: MIC90 (Enterococcus faecalis [22]) | MIC90 (Enterococcus faecalis [23])
64 µg/mL: MIC90 (Klebsiella pneumoniae [1]) | MIC90 (Acinetobacter sp. [3]) | MIC90 (Acinetobacter sp. [4]) | MIC90 (Acinetobacter sp. [5]) | MIC90 (Acinetobacter sp. [6]) | MIC90 (Acinetobacter sp. [7]) | MIC90 (Acinetobacter sp. [8]) | MIC90 (Pseudomonas aeruginosa [9]) | MIC90 (Pseudomonas aeruginosa [10]) | MIC90 (Pseudomonas aeruginosa [11]) | MIC90 (Pseudomonas aeruginosa [12]) | MIC90 (Pseudomonas aeruginosa [13]) | MIC90 (Pseudomonas aeruginosa [14]) | MIC90 (Pseudomonas aeruginosa [15]) | MIC90 (Staphylococcus aureus [29]) | MIC90 (Staphylococcus aureus [31]) | MIC90 (Staphylococcus aureus [32]) | MIC90 (Staphylococcus aureus [34]) | MIC90 (Staphylococcus aureus [35]) | MIC90 (Escherichia coli [38]) | MIC90 (Klebsiella pneumoniae [43])
9.5%: hemolysis [16]
16 µg/mL: MIC90 (Enterococcus gallinarum) | MIC90 (Enterococcus faecium [19]) | MIC90 [28] | MIC90 (Escherichia coli [40])
128 µg/mL: MIC90 (Klebsiella pneumoniae [2]) | MIC90 (Enterococcus faecalis [20]) | MIC90 (Enterococcus faecalis [21]) | MIC90 (Escherichia coli [36])
32 µg/mL: MIC90 (Staphylococcus aureus [30]) | MIC90 (Staphylococcus aureus [33]) | MIC90 (Escherichia coli [37]) | MIC90 (Escherichia coli [39]) | MIC90 (Escherichia coli [41]) | MIC90 (Klebsiella pneumoniae [42]) | MIC90 (Klebsiella pneumoniae [44]) | MIC90 (Klebsiella pneumoniae [45])
8 µg/mL: MIC90 (Enterococcus faecium [17]) | MIC90 (Enterococcus faecium [18]) | MIC90 (Staphylococcus cohnii) | MIC90 (Staphylococcus warneri) | MIC90 (Staphylococcus hominis) | MIC90 [24] | MIC90 [25] | MIC90 [26] | MIC90 [27]

H-WPKWWKWKRRWGRKKAKKRRG-NH2
128 µg/mL: MIC90 (Pseudomonas aeruginosa [12]) | MIC90 (Pseudomonas aeruginosa [14]) | MIC90 (Enterococcus faecalis [21]) | MIC90 (Enterococcus faecalis [22]) | MIC90 (Escherichia coli [36]) | MIC90 (Escherichia coli [37]) | MIC90 (Escherichia coli [38]) | MIC90 (Escherichia coli [39]) | MIC90 (Escherichia coli [40]) | MIC90 (Escherichia coli [41])
1020 µg/mL: MIC90 (Klebsiella pneumoniae [1]) | MIC90 (Klebsiella pneumoniae [2])
3.4%: hemolysis [16]
32 µg/mL: MIC90 (Pseudomonas aeruginosa [13]) | MIC90 (Enterococcus faecium [19]) | MIC90 (Staphylococcus aureus [30]) | MIC90 (Staphylococcus aureus [31]) | MIC90 (Staphylococcus aureus [32]) | MIC90 (Staphylococcus aureus [34]) | MIC90 (Staphylococcus aureus [35])
16 µg/mL: MIC90 (Enterococcus gallinarum) | MIC90 (Enterococcus faecium [17]) | MIC90 (Enterococcus faecium [18]) | MIC90 (Staphylococcus cohnii) | MIC90 [24] | MIC90 [25] | MIC90 [27] | MIC90 [28]
64 µg/mL: MIC90 (Acinetobacter sp. [3]) | MIC90 (Acinetobacter sp. [4]) | MIC90 (Acinetobacter sp. [5]) | MIC90 (Acinetobacter sp. [6]) | MIC90 (Acinetobacter sp. [7]) | MIC90 (Acinetobacter sp. [8]) | MIC90 (Pseudomonas aeruginosa [9]) | MIC90 (Pseudomonas aeruginosa [10]) | MIC90 (Pseudomonas aeruginosa [11]) | MIC90 (Pseudomonas aeruginosa [15]) | MIC90 (Enterococcus faecalis [20]) | MIC90 (Staphylococcus aureus [29]) | MIC90 (Staphylococcus aureus [33])
256 µg/mL: MIC90 (Enterococcus faecalis [23])
> 1020 µg/mL: MIC90 (Klebsiella pneumoniae [42]) | MIC90 (Klebsiella pneumoniae [43]) | MIC90 (Klebsiella pneumoniae [44]) | MIC90 (Klebsiella pneumoniae [45])
8 µg/mL: MIC90 (Staphylococcus warneri) | MIC90 (Staphylococcus hominis) | MIC90 [26]
